Legend:
Histamine H2 receptor [1] = molecular target: T1, Histamine H2 receptor (Homo sapiens, UniProt P25021); assay: Binding affinity against human H2 receptor by the displacement of [125I]iodoaminopotentidine, bound to membranes of CHO cells.; type: cell membranes
Histamine H3 receptor [2] = molecular target: T2, Histamine H3 receptor (Cavia porcellus, UniProt Q9JI35); assay: Tested in vitro for antagonist activity against H3 receptor of guinea pig jejunum.; type: functional, tissue-based; conditions: read-out: pA2 (converted)
Method in brief: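 Isolated guinea pig jejunum segments were electrically stimulated, giving twitches from endogenous acetylcholine release. Antagonism was tested against cumulative (R)-α-methylhistamine concentration–response curves, using at least three antagonist concentrations. pA2 was the negative log of the Schild plot abscissal intercept. Tissues came from at least four animals, tested in triplicate; Student's t-test, p < 0.05.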

Histamine H1 receptor [3] = molecular target: T3, Histamine H1 receptor (Cavia porcellus, UniProt P31389); assay: Binding affinity against H1 receptor of guinea pig by the displacement of [3H]mepyramine, bound to membranes of CHO cells; type: cell membranes
Method in brief: (§1)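 Displacement of [3H]mepyramine from membranes of CHO cells expressing guinea pig H1 receptors. At least three independent experiments, each performed in triplicate.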

Histamine H3 receptor [4] = molecular target: T2, Histamine H3 receptor; assay: pD2 values against H3 receptor of guinea pig jejunum were determined.; type: tissue-based
Method in brief: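 Isolated guinea pig jejunum segments, electrically stimulated so that endogenous acetylcholine release evokes contractile twitches. Cumulative concentrations of the compound were added, and the concentration-dependent inhibition of the evoked twitches gave a concentration–response curve. Tissue from at least four animals was used, each tested in triplicate. Student's t-test, with p < 0.05 taken as significant.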

Histamine H3 receptor [5] = molecular target: T2, Histamine H3 receptor; assay: pA2 values against H3 receptor of guinea pig ileum were determined.; type: tissue-based; conditions: read-out: pA2 (converted)
[6] = molecular target: Histamine H3 receptor (Cavia porcellus) (UniProt Q9JI35); conditions: Jejunum
Histamine H1 receptor [7] = molecular target: T3, Histamine H1 receptor; assay: Binding affinity for H1 receptor of guinea pig by the displacement of [3H]mepyramine, bound to membranes of CHO cells; type: cell membranes; method in brief: as §1
Histamine H2 receptor [8] = molecular target: T1, Histamine H2 receptor; assay: Binding affinity against human H2 receptor by the displacement of [125I]iodoaminopotentidine bound to membranes of CHO cells.; type: cell membranes
Method in brief: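 Displacement of [125I]iodoaminopotentidine from membranes of CHO cells expressing human H2 receptors. At least three independent experiments, each performed in triplicate.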

[9] = molecular target: Histamine H3 receptor (Cavia porcellus) (UniProt Q9JI35); conditions: Ileum

T1 sequence (P25021 whole entry): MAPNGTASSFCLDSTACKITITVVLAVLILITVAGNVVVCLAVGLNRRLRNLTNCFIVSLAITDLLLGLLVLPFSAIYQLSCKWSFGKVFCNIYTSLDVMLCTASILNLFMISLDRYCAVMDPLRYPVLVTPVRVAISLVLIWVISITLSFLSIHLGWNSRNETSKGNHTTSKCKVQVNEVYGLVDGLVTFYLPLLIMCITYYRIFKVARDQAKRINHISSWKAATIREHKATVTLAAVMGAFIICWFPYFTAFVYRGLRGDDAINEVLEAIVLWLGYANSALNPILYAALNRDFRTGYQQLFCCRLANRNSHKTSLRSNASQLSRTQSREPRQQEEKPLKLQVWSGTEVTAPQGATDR
T2 sequence (Q9JI35 whole entry): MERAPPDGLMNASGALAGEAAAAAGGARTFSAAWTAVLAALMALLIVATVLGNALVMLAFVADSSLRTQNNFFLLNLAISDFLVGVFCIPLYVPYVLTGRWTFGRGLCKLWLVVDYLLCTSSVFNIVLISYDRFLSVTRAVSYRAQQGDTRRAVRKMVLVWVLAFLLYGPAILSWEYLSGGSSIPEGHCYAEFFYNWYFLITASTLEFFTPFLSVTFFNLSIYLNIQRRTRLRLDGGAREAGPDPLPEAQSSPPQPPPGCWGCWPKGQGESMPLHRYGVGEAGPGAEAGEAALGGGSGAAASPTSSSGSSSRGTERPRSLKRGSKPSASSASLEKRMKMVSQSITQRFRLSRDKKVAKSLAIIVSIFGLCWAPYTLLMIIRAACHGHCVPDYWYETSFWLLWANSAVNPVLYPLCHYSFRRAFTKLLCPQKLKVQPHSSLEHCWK
T3 sequence (P31389 whole entry): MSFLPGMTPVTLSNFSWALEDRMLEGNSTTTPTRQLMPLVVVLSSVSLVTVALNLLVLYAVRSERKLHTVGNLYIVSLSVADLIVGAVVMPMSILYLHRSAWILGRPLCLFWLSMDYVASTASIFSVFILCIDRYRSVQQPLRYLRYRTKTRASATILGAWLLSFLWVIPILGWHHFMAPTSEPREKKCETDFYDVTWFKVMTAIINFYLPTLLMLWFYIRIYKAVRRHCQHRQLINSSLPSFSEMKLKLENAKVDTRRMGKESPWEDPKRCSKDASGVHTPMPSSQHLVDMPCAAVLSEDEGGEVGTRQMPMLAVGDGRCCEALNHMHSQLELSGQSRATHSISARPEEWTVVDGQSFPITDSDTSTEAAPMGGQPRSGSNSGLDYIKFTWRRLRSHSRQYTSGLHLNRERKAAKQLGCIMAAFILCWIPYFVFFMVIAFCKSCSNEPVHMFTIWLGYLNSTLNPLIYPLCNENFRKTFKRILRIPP
Sequence of Histamine H3 receptor (Cavia porcellus) (Q9JI35 whole entry): as the sequence (Q9JI35 whole entry) above

SMILES	Ki (Histamine H2 receptor [1]) [µM]	Kb (Histamine H3 receptor [2]) [µM]	Ki (Histamine H1 receptor [3]) [µM]	further results
NCCCCCCCCCCc1c[nH]cn1	20	1	0.631	
C[C@@H](N)Cc1c[nH]cn1				pD2 (Histamine H3 receptor [4]): 7.8
N=C(N)SCCCc1c[nH]cn1				Kb (Histamine H3 receptor [5]): 0.01 µM
NCCCCCCCCc1cnc[nH]1	31.6	1	2.51	
NCCc1c[nH]cn1				pD2 [6]: 6.2
N=C(N)SCCc1c[nH]cn1				pD2 [9]: 8.1
NCCCCCCc1cnc[nH]1	200	0.0158	126	

Continued, in another order:

Ki (Histamine H2 receptor [1]) [µM]	Kb (Histamine H3 receptor [2]) [µM]	Ki (Histamine H1 receptor [3]) [µM]	SMILES	further results
> 1000	1.26	> 1000	NCCCc1c[nH]cn1 [HOMOHISTAMINE]	
> 1000	> 1000	> 1000	NCc1c[nH]cn1	
251	0.00398	126	NCCCCCc1c[nH]cn1 [IMPENTAMINE]	
	0.02		NCCCCc1c[nH]cn1 [IMBUTAMINE]	Ki (Histamine H1 receptor [7]): 398 µM; Ki (Histamine H2 receptor [8]): 794 µM
